These results are taken from ChEMBL document CHEMBL4219078, “Discovery of DSP-1053, a novel benzylpiperidine derivative with potent serotonin transporter inhibitory activity and partial 5-HT1A receptor agonistic activity” (Bioorg Med Chem, 2018).

Activity calls are given as the source filed them. The rule behind the calls is not given here.

The target in data set [1] is T1, Sodium-dependent serotonin transporter (Homo sapiens, UniProt P31645). The data set can be described thus: Displacement of [3H]-citalopram from human SERT expressed in HEK293 cell membranes after 60 mins by liquid scintillation counting. Summed up: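 Membranes from cells expressing human serotonin transporter; [3H]citalopram radioligand. Ki from IC50 via Cheng–Prusoff (radioligand concentration and Kd). Ki values are means of two or three independent experiments.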
T1 sequence (P31645 whole entry): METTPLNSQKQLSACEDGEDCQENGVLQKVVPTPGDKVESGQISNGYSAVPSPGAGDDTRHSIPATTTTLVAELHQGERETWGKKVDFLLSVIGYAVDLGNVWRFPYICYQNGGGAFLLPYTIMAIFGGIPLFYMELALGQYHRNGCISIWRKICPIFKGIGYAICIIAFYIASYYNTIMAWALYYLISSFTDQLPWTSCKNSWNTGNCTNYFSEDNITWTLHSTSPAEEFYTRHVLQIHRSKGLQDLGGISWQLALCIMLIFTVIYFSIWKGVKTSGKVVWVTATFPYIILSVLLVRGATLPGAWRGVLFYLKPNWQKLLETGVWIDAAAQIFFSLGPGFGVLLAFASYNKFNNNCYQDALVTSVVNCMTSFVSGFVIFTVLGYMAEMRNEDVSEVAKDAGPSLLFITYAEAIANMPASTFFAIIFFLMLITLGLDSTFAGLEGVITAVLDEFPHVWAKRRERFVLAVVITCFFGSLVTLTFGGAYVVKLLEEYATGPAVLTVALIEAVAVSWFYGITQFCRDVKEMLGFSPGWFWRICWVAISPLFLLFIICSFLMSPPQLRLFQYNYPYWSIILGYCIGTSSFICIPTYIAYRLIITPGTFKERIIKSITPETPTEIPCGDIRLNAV
In general terms: Displacement assays read how much labelled ligand stays bound in the presence of the test substance.

Data set [2] addresses CYP2D6 (Homo sapiens, UniProt P10635). The data set can be described thus: Drug metabolism in human liver microsomes assessed as CYP2D6-medited compound metabolism at 1 uM after 15 to 30 mins by LC-MS/MS analysis. The class given is ADME. To be noted: read-out: Drug metabolism. The procedure, abridged: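 Human liver microsomes (1 mg/mL) with 1 µM test substance and 3 mM NADPH (final) in 50 mM potassium phosphate, pH 7.4, at 37 °C; stopped after 15–30 min with 3 volumes methanol. Metabolic rate taken from slope, with and without 4 µM quinidine (final). The quinidine-resistant fraction was assigned to other enzymes; CYP2D6 contribution = total minus that fraction.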
On the technique in general: Liver microsomes are vesicles of endoplasmic reticulum, rich in cytochrome P450 enzymes.

The target of data set [3] is T1, Sodium-dependent serotonin transporter. The data set can be described thus: Inhibition of human SERT expressed in CHO cells assessed as reduction in [3H]5-HT uptake preincubated for 10 mins followed by [3H]5-HT addition measured after 20 mins by liquid scintillation counting. The class given is cell-based. Summed up:
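CHO cells stably expressing human serotonin transporter; compound or DMSO in reaction buffer pre-incubated with cells at 37 °C for 10 min, then [3H]5-HT plus compound added and incubated 37 °C for 20 min. Cells rinsed twice, lysed, radioactivity counted. IC50 values are means of at least three independent experiments.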

The subject of data set [4] is Rattus norvegicus. The data set can be described thus: Increase in serotonin levels in Crlj:WI rat frontal cortex assessed as at 10 mg/kg, po administered as single dose at 3 hrs post perfusion by microdialysis relative to baseline control. Type of data set: functional, organism-based. The procedure, abridged: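 Frontal cortex microdialysis in rats. Dialysate (10 µL per 5-min collection, at 20-min intervals) was injected automatically into HPLC for 5-HT. Oral dosing followed at least 3 h of perfusion, once baseline was stable, and sampling continued 3 h after dosing.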

Chain of CYP2D6 (P10635 whole entry): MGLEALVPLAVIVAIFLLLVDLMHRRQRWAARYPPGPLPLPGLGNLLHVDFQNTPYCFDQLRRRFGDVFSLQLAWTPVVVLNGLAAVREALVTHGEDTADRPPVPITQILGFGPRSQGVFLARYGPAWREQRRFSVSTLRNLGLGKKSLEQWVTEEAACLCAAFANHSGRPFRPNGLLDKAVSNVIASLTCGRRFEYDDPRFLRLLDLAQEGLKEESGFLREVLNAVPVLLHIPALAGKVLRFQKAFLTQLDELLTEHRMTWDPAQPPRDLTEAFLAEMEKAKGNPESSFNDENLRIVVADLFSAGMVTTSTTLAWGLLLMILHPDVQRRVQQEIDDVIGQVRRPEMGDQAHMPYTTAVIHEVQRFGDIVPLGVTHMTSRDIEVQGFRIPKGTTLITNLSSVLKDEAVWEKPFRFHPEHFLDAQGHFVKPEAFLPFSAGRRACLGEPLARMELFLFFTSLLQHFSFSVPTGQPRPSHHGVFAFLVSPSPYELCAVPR

As usually defined, the Ki is the dissociation constant of the complex between target and ligand, obtained from inhibition or displacement. Low values mean tighter binding, high ones weaker binding. On to `COCCOc1cc(Br)cc(CC2CCN(CCc3ccc4c(c3)OCCO4)CC2)c1`, for which the affinity in data set [1], expressed as Ki, was 18.5 nM. Further, the metabolised at 1 µM in data set [2] came out at 49.4%.

As to `COCCOc1cccc(CC2CCN(CCc3ccc4c(c3)C(=O)CCO4)CC2)c1`, in data set [1], the Ki was 202 nM.

As to `CCc1ccc(CC2CCN(CCc3ccc4c(c3)C(=O)CCO4)CC2)cc1OCCOC`, the affinity in data set [1], expressed as Ki, was 9.85 nM. Moreover, the metabolised at 1 µM in data set [2] turned out to be 18.4%.

`COCCOc1cc(CC2CCN(CCc3ccc4c(c3)OCCO4)CC2)ccc1Br` displayed a Ki in data set [1] of 2.39 nM. Besides, the metabolised at 1 µM in data set [2] was determined as 55.6%.

As a reminder, the IC50 is the concentration needed to halve the response being measured. With `COCCOc1cc(CC2CCN(CCc3ccc4c(c3)C(=O)CCO4)CC2)ccc1C`, in data set [3], the IC50 was determined as 45.3 nM. Moreover, in data set [1], the Ki was 5.25 nM. For the same molecule, in data set [2], the metabolised at 1 µM amounted to 48.5%.

Consider `COCCOc1cc(CC2CCN(CCc3ccc4c(c3)CCCO4)CC2)ccc1Br`, for which the Ki in data set [1] worked out at 1.74 nM. For the same molecule, the metabolised at 1 µM in data set [2] was determined as 0%.

Regarding `COCCOc1cc(CC2CCN(CCc3ccc4c(c3)C(=O)CCC4)CC2)ccc1Br`, the Ki in data set [1] was 0.67 nM. The metabolised at 1 µM in data set [2] is 11.8%.

Take `COCCOc1cc(CC2CCN(CCc3ccc4c(c3)OCCC4=O)CC2)ccc1Br`: the Ki in data set [1] was determined as 1.41 nM. In addition, the metabolised at 1 µM in data set [2] was found to be 3.6%.

`COCCOc1cc(CC2CCN(CCc3ccc4c(c3)C(O)CCO4)CC2)ccc1Br` (stereo not given): the affinity in data set [1], expressed as Ki, was 8.44 nM. Also, in data set [2], the metabolised at 1 µM amounted to 36.4%.

Regarding `COCCOc1ccc(Br)c(CC2CCN(CCc3cc4c(cc3Cl)OCCO4)CC2)c1`, the metabolised at 1 µM in data set [2] was 86%.

In turn, `COCCOc1cc(CC2CCN(CCc3cc4c(cc3Cl)OCCO4)CC2)ccc1Br` came in with a Ki in data set [1] of 5.47 nM. In addition, the metabolised at 1 µM in data set [2] is 75.6%.

Molecule `COCCOc1cc(CC2CCN(CCc3ccc4c(c3)C(=O)CCCO4)CC2)ccc1Br` came in with a Ki in data set [1] of 1.17 nM. The metabolised at 1 µM in data set [2] was found to be 4.2%.

Turning to `COCCOc1cc(CC2CCN(CCc3ccc4c(c3)C(=O)CCO4)CC2)ccc1C(C)C`, the Ki in data set [1] stood at 246 nM.

For the molecule `COCCOc1cc(CC2CCN(CCc3ccc4c(c3)OCCC4)CC2)ccc1Br`, in data set [1], the affinity, expressed as Ki, was 5.4 nM. For the same molecule, the metabolised at 1 µM in data set [2] is 6.8%.

`COCCOc1cc(CC2CCN(CCc3ccc4c(c3)S(=O)(=O)CCO4)CC2)ccc1Br`: in data set [1], the Ki came out at 2.59 nM. Also, in data set [2], the metabolised at 1 µM came out at 55.8%.

With `COCCOc1cc(Br)cc(CC2CCN(CCc3cc4c(cc3Cl)OCCO4)CC2)c1`, the affinity in data set [1] corresponds to a Ki of 14.1 nM. In addition, in data set [2], the metabolised at 1 µM amounted to 64.4%.

`COCCOc1cc(CC2CCN(CCc3ccc4c(c3)C(=O)CCO4)CC2)ccc1I`: in data set [1], affinity was put at a Ki of 0.41 nM.

Consider `COCCOc1cc(CC2CCN(CCc3ccc4c(c3)C(=O)CCO4)CC2)ccc1Br`, for which, in data set [4], the outcome was Active. For the same molecule, the metabolised at 1 µM in data set [2] is 0%.

Molecule `COCCOc1cccc(CC2CCN(CCc3cc4c(cc3Cl)OCCO4)CC2)c1Br` returned a Ki in data set [1] of 74.6 nM.

For the molecule `COCCOc1cc(CC2CCN(CCc3ccc4c(c3)C(=O)CCO4)CC2)ccc1F`, affinity in data set [1] was put at a Ki of 111 nM.

`COCCOc1cc(Br)cc(CC2CCN(CCc3ccc4c(c3)C(=O)CCO4)CC2)c1` returned an inhibition constant (Ki) in data set [1] of 5.32 nM. The metabolised at 1 µM in data set [2] is 14%.

Turning to `COCCOc1cc(CC2CCN(CCc3ccc4c(c3)C(=O)CCO4)CC2)ccc1Cl`, the concentration for half-maximal inhibition (IC50) in data set [3] was 16.4 nM. Further, the Ki in data set [1] was 3.37 nM. The metabolised at 1 µM in data set [2] was 53.5%.
